Source: ChEMBL document CHEMBL1147263, “New cinnamylphenols from Dalbergia species with cancer chemopreventive activity” (J Nat Prod, 2003)
Blank lines part the entries; values can stand above or below the molecule they belong to.

Legend:
[1] = system: Raji; assay: Inhibition of 12-O-tetradecanoylphorbol-13-acetate-induced EBV-early antigen activation in human Raji cells assessed as EA induction at 0.32 nmol relative to 12-O-tetradecanoylphorbol-13-acetate; type: cell-based; parameters: scale not given: the % may be the effect or the level left; details: human gammaherpesvirus 4
In short: (§1)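 Raji cells at 10^6 cells/mL resuspended in RPMI 1640 + 10% FCS containing 4 mM n-butyric acid, 32 pmol TPA (20 ng/mL in DMSO) and test compound in DMSO. Incubated 48 h at 37 °C. EA-positive cells scored blind, ≥500 cells per assay. Reported as % EBV-EA activation ± SD relative to the TPA-only control (100%).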

[2] = Inhibition of 12-O-tetradecanoylphorbol-13-acetate-induced EBV-early antigen activation in human Raji cells assessed per 32 pmol TPA; type: cell-based, human gammaherpesvirus 4
In short: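 IC50 given as the mol ratio of compound to TPA giving 50% inhibition of EBV-EA activation versus the TPA-only control (32 pmol TPA = 100%). Raji cells were kept in RPMI 1640/10% FCS with 4 mM n-butyric acid and DMSO-dissolved compound at 10–1000 mol ratio, 48 h, 37 °C. EA-positive cells were counted blind, ≥500 per assay.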

[3] = system: Raji; assay: Inhibition of 12-O-tetradecanoylphorbol-13-acetate-induced EBV-early antigen activation in human Raji cells assessed as EA induction at 32 nmol relative to 12-O-tetradecanoylphorbol-13-acetate; type: cell-based; parameters: scale not given: the % may be the effect or the level left; details: human gammaherpesvirus 4; in short: as §1
[4] = Cytotoxicity against human Raji cells assessed as cell viability at 0.32 nmol after 48 hrs by trypan blue staining method; type: cell-based; details: read-out: Activity
In short: (§2)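 Raji cells grown to 10^6 cells/mL, pelleted and resuspended in RPMI 1640 + 10% FCS with 4 mM n-butyric acid, 32 pmol TPA (20 ng/mL) and test compound in DMSO (mol ratio to TPA 10–1000, i.e. 0.32–32 nmol). Incubated 48 h at 37 °C. Viability then counted on a hemocytometer with Trypan Blue. ≥60% survival required for valid EA readings.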

[5] = Cytotoxicity against human Raji cells assessed as cell viability at 16 nmol after 48 hrs by trypan blue staining method; type: cell-based; details: read-out: Activity; in short: as §2
[6] = system: Raji; assay: Inhibition of 12-O-tetradecanoylphorbol-13-acetate-induced EBV-early antigen activation in human Raji cells assessed as EA induction at 16 nmol relative to 12-O-tetradecanoylphorbol-13-acetate; type: cell-based; parameters: scale not given: the % may be the effect or the level left; details: human gammaherpesvirus 4; in short: as §1
[7] = Cytotoxicity against human Raji cells assessed as cell viability at 32 nmol after 48 hrs by trypan blue staining method; type: cell-based; details: read-out: Activity; in short: as §2
[8] = system: Raji; assay: Inhibition of 12-O-tetradecanoylphorbol-13-acetate-induced EBV-early antigen activation in human Raji cells assessed as EA induction at 3.2 nmol relative to 12-O-tetradecanoylphorbol-13-acetate; type: cell-based; parameters: scale not given: the % may be the effect or the level left; details: human gammaherpesvirus 4; in short: as §1
[9] = Cytotoxicity against human Raji cells assessed as cell viability at 3.2 nmol after 48 hrs by trypan blue staining method; type: cell-based; details: read-out: Activity; in short: as §2

Structure (SMILES): CC1=C(/C=C/C(C)=C/C=C/C(C)=C/C=C/C=C(C)/C=C/C=C(C)/C=C/C2=C(C)CCCC2(C)C)C(C)(C)CCC1 [BETA CAROTENE]
- Activity [1]: 100%
- IC50 [2]: 400 molar ratio
- Activity [3]: 9.1%

Structure (SMILES): COc1ccc(O)c(/C=C/Cc2ccc(O)c(OC)c2OC)c1 [DALBERATIN B]
- viability at 48 h, 0.32 nmol [4]: > 80%
- Activity [1]: 91.7%
- IC50 [2]: 303 molar ratio
- viability at 48 h, 16 nmol [5]: > 80%
- Activity [6]: 31.1%
- viability at 48 h, 32 nmol [7]: 70%
- Activity [8]: 68.3%
- viability at 48 h, 3.2 nmol [9]: > 80%
- Activity [3]: 0%

Structure (SMILES): COc1c(O)cccc1/C=C/Cc1ccc(O)c(O)c1OC [DALBERATIN E]
- viability at 48 h, 0.32 nmol [4]: > 80%
- Activity [1]: 82%
- IC50 [2]: 209 molar ratio
- viability at 48 h, 16 nmol [5]: > 80%
- Activity [6]: 16.4%
- viability at 48 h, 32 nmol [7]: 70%
- Activity [8]: 60.3%
- viability at 48 h, 3.2 nmol [9]: > 80%
- Activity [3]: 0%

More lines, main results first:

- IC50 [2]: 213 molar ratio
Structure (SMILES): COc1c(O)cccc1/C=C/Cc1ccc(O)c(OC)c1OC [DALBERATIN A]
- viability at 48 h, 0.32 nmol [4]: > 80%
- Activity [1]: 85.1%
- viability at 48 h, 16 nmol [5]: > 80%
- Activity [6]: 18.5%
- viability at 48 h, 32 nmol [7]: 60%
- Activity [8]: 63.6%
- viability at 48 h, 3.2 nmol [9]: > 80%
- Activity [3]: 0%

- IC50 [2]: 223 molar ratio
Structure (SMILES): COc1ccc(C/C=C/c2cccc(O)c2OC)c(OC)c1O [DALBERATIN C]
- viability at 48 h, 0.32 nmol [4]: > 80%
- Activity [1]: 86.7%
- viability at 48 h, 16 nmol [5]: > 80%
- Activity [6]: 20.9%
- viability at 48 h, 32 nmol [7]: 60%
- Activity [8]: 65%
- viability at 48 h, 3.2 nmol [9]: > 80%
- Activity [3]: 0%
